Source: ChEMBL document CHEMBL1649398, “Synthesis and evaluation of tumor cell growth inhibition of methyl 3-amino-6-[(hetero)arylethynyl]thieno[3,2-b]pyridine-2-carboxylates. Structure-activity relationships, effects on the cell cycle and apoptosis” (Eur J Med Chem, 2011)

How the values were obtained:
[1] = system: MCF7; test: Growth inhibition of human MCF7 cells after 48 hrs by SRB assay; assay type: functional; conditions: MCF7, 48 h
In short: (§1)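 Adherent cells kept in RPMI-1640 with 5% heat-inactivated FBS, 2 mM glutamine and antibiotics at 37 °C, 5% CO₂. Plated at 1.5 ×10⁵ cells/mL (MCF-7) or 0.75 ×10⁵ cells/mL (A375-C5, NCI-H460) and grown 24 h. […] TCA fixation, SRB stain, absorbance 492 nm. GI₅₀ is 50% inhibition of net growth; mean ± SEM, three experiments in duplicate.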

[2] = Growth inhibition of human A375-C5 cells after 48 hrs by SRB assay; assay type: functional; conditions: A375-C5, 48 h; in short: as §1
[3] = system: NCI-H460; test: Growth inhibition of human NCI-H460 cells after 48 hrs by SRB assay; assay type: functional; conditions: NCI-H460, 48 h; in short: as §1
[4] = system: NCI-H460; test: Cell cycle arrest in human NCI-H460 cells assessed as accumulation at G2/M phase at GI50 after 48 hrs by flow cytometry; assay type: functional
[5] = system: NCI-H460; test: Induction of apoptosis in human NCI-H460 cells at GI50 after 48 hrs by V-FITC/propidium iodide staining-based flow cytometry; assay type: functional
[6] = system: NCI-H460; test: Cell cycle arrest in human NCI-H460 cells assessed as accumulation at S phase at GI50 after 48 hrs by flow cytometry; assay type: functional
[7] = system: NCI-H460; test: Cell cycle arrest in human NCI-H460 cells assessed as accumulation at G0/G1 phase at GI50 after 48 hrs by flow cytometry; assay type: functional
[8] = Solubility of the compound in DMSO at 150 uM; assay type: physicochemical

With COC(=O)c1sc2cc(C#Cc3cccnc3)cnc2c1N as the compound, how does the GI50 [1] read?
Its GI50 is greater than 150 µM.

And the GI50 [2]?
The GI50 was greater than 150 µM.

What about the GI50 [3] of the same compound?
The GI50 was greater than 150 µM.

For COC(=O)c1sc2cc(C#Cc3ccsc3)cnc2c1N, which GI50 [1] is on record?
The GI50 was 27.7 µM.

And the GI50 [2]?
The GI50 was 29.6 µM.

And the GI50 [3]?
The GI50 was 24.8 µM.

With COC(=O)c1sc2cc(C#Cc3ccccc3)cnc2c1N as the compound, how does the GI50 [1] read?
Its GI50 is greater than 150 µM.

And the GI50 [2]?
Its GI50 is greater than 150 µM.

And the GI50 [3]?
The GI50 was greater than 150 µM.

Which results are given for COC(=O)c1sc2cc(C#Cc3ccccc3OC)cnc2c1N?
GI50 [1]: > 47.3 µM; GI50 [2]: > 47.3 µM; GI50 [3]: > 47.3 µM

Which GI50 [1] does the source give for COC(=O)c1sc2cc(C#Cc3cccc(OC)c3)cnc2c1N here?
The GI50 was 33.4 µM.

What about the GI50 [2] of the same compound?
Its GI50 is greater than 75 µM.

What about the GI50 [3] of the same compound?
Its GI50 is 49 µM.

Which GI50 [1] does the source give for COC(=O)c1sc2cc(C#Cc3ccc(OC)cc3)cnc2c1N here?
Its GI50 is 0.46 µM.

What about the Activity [4] of the same compound?
The Activity was 18.3%.

And the Activity [5]?
Its Activity is 18.7%.

And the GI50 [2]?
Its GI50 is greater than 37.5 µM.

What about the GI50 [3] of the same compound?
Its GI50 is 0.32 µM.

And the Activity [6]?
The Activity was 22%.

And the Activity [7]?
The Activity was 59.7%.

With COC(=O)c1sc2cc(C#Cc3ccccc3N)cnc2c1N as the compound, how does the GI50 [1] read?
The GI50 was 4.1 µM.

And the Activity [4]?
Its Activity is 24.6%.

And the Activity [5]?
Its Activity is 25.3%.

What about the GI50 [2] of the same compound?
The GI50 was 3.1 µM.

What about the GI50 [3] of the same compound?
The GI50 was 5.7 µM.

What about the Activity [6] of the same compound?
Its Activity is 23.1%.

And the Activity [7]?
Its Activity is 54.7%.

Which results are given for COC(=O)c1sc2cc(C#Cc3cccc(N)c3)cnc2c1N?
GI50 [1]: 10.8 µM; GI50 [2]: 11.6 µM; GI50 [3]: 11.5 µM

For COC(=O)c1sc2cc(C#Cc3ccc(N)cc3)cnc2c1N, which GI50 [1] is on record?
The GI50 was 2.6 µM.

And the Activity [4]?
Its Activity is 13.4%.

What about the Activity [5] of the same compound?
Its Activity is 17%.

What about the GI50 [2] of the same compound?
Its GI50 is 4.8 µM.

What about the GI50 [3] of the same compound?
Its GI50 is 8.9 µM.

And the Activity [6]?
The Activity was 18.6%.

And the Activity [7]?
Its Activity is 68%.

Which GI50 [1] does the source give for COC(=O)c1sc2cc(C#Cc3ccc(N(C)C)cc3)cnc2c1N here?
The GI50 was 20.6 µM.

What about the GI50 [2] of the same compound?
The GI50 was 17.7 µM.

And the GI50 [3]?
Its GI50 is 16.6 µM.

Which GI50 [1] does the source give for COC(=O)c1sc2cc(C#Cc3ccccc3F)cnc2c1N here?
Its GI50 is greater than 150 µM.

What about the GI50 [2] of the same compound?
Its GI50 is greater than 150 µM.

What about the GI50 [3] of the same compound?
Its GI50 is greater than 150 µM.

For COC(=O)c1sc2cc(C#Cc3ccc(F)cc3)cnc2c1N, which GI50 [1] is on record?
Its GI50 is 29 µM.

And the GI50 [2]?
The GI50 was 48.4 µM.

And the GI50 [3]?
The GI50 was 24 µM.

What does the source list for COC(=O)c1sc2cc(C#Cc3ccccn3)cnc2c1N?
GI50 [1]: 37.4 µM; GI50 [2]: 13.9 µM; GI50 [3]: 34.9 µM

Which results are given for C[S+](C)[O-] [DIMETHYL SULFOXIDE]?
Activity [4]: 16.1%; Activity [5]: 12.2%; Activity [6]: 28.8%; Activity [7]: 55.1%

Which solubility [8] does the source give for COc1cccc2c1C(=O)c1c(O)c3c(c(O)c1C2=O)C[C@@](O)(C(=O)CO)C[C@@H]3O[C@H]1C[C@H](N)[C@H](O)[C@H](C)O1 [DOXORUBICIN] here?
The solubility was “Insoluble”.
